IC50 data for 23 molecules are collected here from ChEMBL document CHEMBL1124284, “Design of novel inhibitors of aminopeptidases. Synthesis of peptide-derived diamino thiols and sulfur replacement analogues of bestatin” (J Med Chem, 1988).

This assay is described as follows: Inhibition of partially purified soluble aminopeptidase from rat brain. To be noted: read-out: I50. The method in brief: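 Enzyme from whole fresh Sprague-Dawley rat brain: homogenized in ice-cold 50 mM Tris-HCl pH 7.4 with 1 mM DTT and 0.01 mM ZnCl2, soluble supernatant taken after 80000g spin, 40–70% ammonium sulfate cut, dialyzed. About 30 μg protein started the reaction with leucine p-nitroanilide (final 100 μM), up to 1 h at 37 °C or room temperature. Released p-nitroaniline read at 550 nm.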

In the case of `CC(C)C[C@H](N)CS`, the IC50 was 10 nM.
As for `CC(C)CCNCC(S)[C@@H](N)CC(C)C` (stereo in doubt; 56), the IC50 was found to be 29 nM.
The value for `N[C@H](CS)Cc1ccccc1` was 39 nM; that for `CC(C)CCNCC(S)[C@H](N)CC(C)C` (stereo in doubt; 60) was 2500 nM; that for `CC(C)CCNCC(S)[C@H](N)Cc1ccccc1` (stereo in doubt; 58) was 600 nM.
Consider `CC(C)C[C@@H](NC(=O)[C@H](Cc1ccccc1)NCC(O)[C@@H](N)Cc1ccccc1)C(=O)O` (stereo partly drawn), for which the IC50 is 580 nM.
With `CC(C)CCNCC(S)[C@H](N)CC(C)C` (stereo in doubt; 59), the IC50 was found to be 7500 nM.
As for `CC(C)C[C@H](NC(=O)[C@@H](O)[C@H](N)Cc1ccccc1)C(=O)O` [UBENIMEX], the figure is 170 nM; as for `CC(C)C[C@@H](NC(=O)[C@H](Cc1ccccc1)NCC(S)[C@@H](N)CC(C)C)C(=O)O` (stereo partly drawn), 4 nM.
Turning to `CC(C)C[C@H](NCC(S)[C@@H](N)Cc1ccccc1)C(=O)O` (stereo in doubt; 71), the IC50 amounted to 220 nM.
As for `CC(C)CCNCC(S)[C@H](N)Cc1ccccc1` (stereo in doubt; 57), the figure is 3100 nM; as for `CC(C)C[C@H](NC(=O)C(S)[C@@H](N)Cc1ccccc1)C(=O)O` (stereo partly drawn), 1600 nM.
On to `CC(C)CCNCC(S)[C@@H](N)Cc1ccccc1` (stereo in doubt; 54), for which the IC50 amounted to 20 nM.
As to `CC(C)C[C@H](NCC(S)[C@@H](N)Cc1ccccc1)C(=O)O` (stereo in doubt; 70), the IC50 came out at 4400 nM.
As to `CC(C)C[C@H](NCC(S)[C@@H](N)CC(C)C)C(N)=O` (stereo partly drawn), the IC50 was determined as 34 nM.
With `CC(C)CCNCC(S)[C@@H](N)Cc1ccccc1` (stereo in doubt; 53), the IC50 turned out to be 300 nM.
On to `CC(C)C[C@H](NC(=O)C(S)[C@H](N)Cc1ccccc1)C(=O)O` (stereo in doubt; 79), for which the IC50 amounted to 220 nM.
As to `N[C@@H](CS)Cc1ccccc1`, the IC50 worked out at 6900 nM.
As for `CC(C)C[C@H](NCC(S)[C@@H](N)Cc1ccccc1)C(N)=O` (stereo partly drawn), the IC50 was determined as 33 nM.
On to `CC(C)C[C@@H](NC(=O)[C@H](Cc1ccccc1)NCC(S)[C@@H](N)Cc1ccccc1)C(=O)O` (stereo partly drawn), for which the IC50 was determined as 1 nM.
Take `CC(C)C[C@@H](NC(=O)[C@H](Cc1ccccc1)NCCS)C(=O)O`: the IC50 is 240000 nM.
Consider `CC(C)CCNCC(S)[C@@H](N)CC(C)C` (stereo in doubt; 55), for which the IC50 was 81 nM.
The value for `CC(C)C[C@H](NC(=O)C(S)[C@H](N)Cc1ccccc1)C(=O)O` (stereo in doubt; 78) was 10000 nM.
